Data set [1] deals with Blood. Nature of the data set: Antiinflammatory activity in human whole blood assessed as inhibition of IL-1beta-induced IL-8 production after overnight incubation by ELISA. Format: functional, tissue-based. The method in brief:
(§1)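 Whole blood from two donors per experiment was collected into ACD-A. Compounds were added and the blood was incubated about 20 h at 37 °C under 5% CO2. Blood was then stimulated for 5 h with LPS (final 100 ng/mL, for TNFα) or IL-1β (final 10 ng/mL, for IL-8). Plasma TNFα or IL-8 was measured by ELISA. Efficacy was expressed as % of dexamethasone, and values are means of at least two experiments.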
On the technique in general: An ELISA detects its analyte on a solid surface through an enzyme-linked reagent.

Data set [2] has as its system Blood. The experiment in a line: Antiinflammatory activity in human whole blood assessed as inhibition of IL-1beta-induced IL-8 production after overnight incubation by ELISA relative to Dexamethasone. The format is functional. The method, boiled down:
as §1

The subject of data set [3] is SAOS-2. The experiment in a line: Induction of alkaline phosphatase expression in human Saos2 cells after 3 days by spectrophotometry. Particulars: SAOS-2, 72 h. Format: cell-based.
A short description of data set [4]: AUC in Sprague-Dawley rat at 10 mg/kg, po. Format: ADME, organism-based. Details: dose 10 mg/kg, route oral. To be noted: plasma. The method in brief:
(§2)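 Male Sprague-Dawley rats received a single intravenous (1 mg/kg) or oral (10 or 50 mg/kg) dose. Plasma pharmacokinetic parameters were derived from these profiles.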

In data set [5] the test system is Blood. The experiment in a line: Antiinflammatory activity in Sprague-Dawley rat whole blood assessed as inhibition of LPS-induced TNFalpha production.
The test system of data set [6] is MG-63. Nature of the data set: Induction of glutamine synthase expression in human MG63 cells after overnight incubation by spectrophotometry. The format is cell-based.
The target in data set [7] is T1, Glucocorticoid receptor (Homo sapiens, UniProt P04150).
T1 sequence (P04150 whole entry): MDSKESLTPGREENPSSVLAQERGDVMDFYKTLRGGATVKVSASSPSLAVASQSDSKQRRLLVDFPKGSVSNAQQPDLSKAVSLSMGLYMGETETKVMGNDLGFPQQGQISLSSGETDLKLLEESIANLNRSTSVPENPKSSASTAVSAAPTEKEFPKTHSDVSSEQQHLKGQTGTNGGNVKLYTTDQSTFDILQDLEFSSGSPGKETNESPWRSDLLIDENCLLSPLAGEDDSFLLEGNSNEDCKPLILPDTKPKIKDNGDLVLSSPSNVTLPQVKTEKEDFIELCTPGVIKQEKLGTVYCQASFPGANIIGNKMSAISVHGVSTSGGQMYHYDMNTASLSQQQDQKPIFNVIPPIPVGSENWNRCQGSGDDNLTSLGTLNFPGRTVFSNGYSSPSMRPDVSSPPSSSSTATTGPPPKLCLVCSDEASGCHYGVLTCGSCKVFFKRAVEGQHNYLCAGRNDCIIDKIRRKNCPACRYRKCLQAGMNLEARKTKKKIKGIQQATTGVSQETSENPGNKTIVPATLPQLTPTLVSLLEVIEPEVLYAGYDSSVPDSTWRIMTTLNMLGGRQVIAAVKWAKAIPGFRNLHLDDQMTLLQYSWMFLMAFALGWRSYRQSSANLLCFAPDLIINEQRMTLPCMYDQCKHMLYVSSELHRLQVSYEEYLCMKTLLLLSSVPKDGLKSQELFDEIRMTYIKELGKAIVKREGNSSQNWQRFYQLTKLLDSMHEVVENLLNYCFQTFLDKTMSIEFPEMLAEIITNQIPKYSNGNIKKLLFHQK
The experiment in a line: Displacement of GS-red from glucocorticoid receptor by fluorescence polarization assay. In general terms: Fluorescence polarisation rises when a labelled molecule tumbles more slowly, as on binding a larger partner.

Data set [8] deals with Blood. Nature of the data set: Antiinflammatory activity in human whole blood assessed as inhibition of LPS-induced TNFalpha production after overnight incubation by ELISA relative to Dexamethasone. Format: functional. The method, boiled down:
as §1

A short description of data set [9]: Volume of distribution at steady state in Sprague-Dawley rat at 1 mg/kg, iv. Details: dose 1 mg/kg, route intravenous. Particulars: in vivo, read-out: Vdss. The format is ADME, organism-based. The method, boiled down: as §2
Data set [10] is described as follows: AUC in Sprague-Dawley rat at 1 mg/kg, iv. Format: ADME, organism-based. On the set-up: dose 1 mg/kg, route intravenous. To be noted: plasma. The method, boiled down:
as §2

Data set [11] deals with T2, Estrogen receptor (Homo sapiens, UniProt P03372).
T2 sequence (P03372 whole entry): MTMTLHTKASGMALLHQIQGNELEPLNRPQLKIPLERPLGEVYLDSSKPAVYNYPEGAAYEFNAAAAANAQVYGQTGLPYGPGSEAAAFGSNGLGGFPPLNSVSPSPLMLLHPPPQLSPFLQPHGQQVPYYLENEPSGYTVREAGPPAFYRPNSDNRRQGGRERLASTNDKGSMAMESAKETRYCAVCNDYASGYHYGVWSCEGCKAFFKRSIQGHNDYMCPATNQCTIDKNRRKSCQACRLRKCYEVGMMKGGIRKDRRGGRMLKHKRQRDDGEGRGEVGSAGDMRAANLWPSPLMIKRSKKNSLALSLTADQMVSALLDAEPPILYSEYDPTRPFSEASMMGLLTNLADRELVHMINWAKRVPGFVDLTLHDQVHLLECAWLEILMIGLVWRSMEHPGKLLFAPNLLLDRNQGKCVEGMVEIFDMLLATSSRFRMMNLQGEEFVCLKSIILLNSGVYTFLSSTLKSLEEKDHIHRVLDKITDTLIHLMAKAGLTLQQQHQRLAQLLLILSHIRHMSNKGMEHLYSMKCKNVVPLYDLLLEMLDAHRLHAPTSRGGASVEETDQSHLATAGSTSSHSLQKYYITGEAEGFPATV
Nature of the data set: Displacement of fluorescently labeled ligand from ERalpha receptor by fluorescence polarization assay. The method, boiled down: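 Binding was measured by fluorescence polarization competition between compound and a fluorescent ligand for full-length receptor or ligand-binding domain. Values are means of at least two experiments.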

The nature of data set [12]: Cmax in Sprague-Dawley rat at 10 mg/kg, po. Format: ADME, organism-based. Details: dose 10 mg/kg, route oral. Particulars: in vivo. The method, boiled down: as §2
For data set [13], the target named is T1, Glucocorticoid receptor. Nature of the data set: Transrepression activity at glucocorticoid receptor alpha in phorbol myristate acetate-stimulated human A549 cells assessed as inhibition of AP1 response element by luciferase reporter gene assay. The format is cell-based. A general note: A reporter such as luciferase makes a cellular process visible.
Data set [14] concerns Rattus norvegicus. The experiment in a line: Antiinflammatory activity in po dosed Freund's complete adjuvant-induced Lewis rat arthritis model assessed as reduction in paw swelling administered once daily for 21 days. Format: functional. To be noted: 504 h. The method in brief:
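Male Lewis rats were inoculated with Mycobacterium butyricum in incomplete Freund's adjuvant. Oral dosing was daily and preventative, running from day 0 to day 21. Onset and progression of arthritis were followed, and ED50 was estimated from the dose response.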

In data set [15] the test system is Blood. Nature of the data set: Antiinflammatory activity in human whole blood assessed as inhibition of TNF-alpha-induced IL-8 production after overnight incubation by ELISA relative to dexamethasone. Format: functional.

By EC50 is commonly meant the concentration giving half of the maximal effect. Usually Emax stands for the maximal effect, on the per cent scale that the assay sets. By AUC is commonly meant concentration integrated over time. Low values mean less exposure, high ones more exposure. By Ki is commonly meant a measure of affinity in units of concentration, obtained from inhibition or displacement. By Cmax is commonly meant the maximum level reached in the sampled fluid or tissue. What is called ED50 is the dose that gives a 50% effect, or the effect in half of the subjects.

Regarding `CN(C)C(=O)c1ccc(-c2ccc3c(n2)Oc2ccccc2[C@H]3C(C)(C)C(=O)Nc2nncs2)cc1F`, the EC50 was 1140 nM in data set [1], 189 nM in data set [5], 44 nM in [6] and 33.2 nM in [13]. The Imax is on record as 70% in data set [2], 83% in data set [8] and 55% in [15]. Besides, the Emax in data set [3] was found to be 13%. The AUC stood at 673 ng·h/mL in data set [4] and 342 ng·h/mL in data set [10]. The values for the inhibition constant (Ki) in [7] and in data set [11] were 1.94 nM and over 75000 nM, respectively. Moreover, in data set [9], the Vd stood at 1 L/kg. Moreover, the maximum concentration (Cmax) in [12] is 285 ng/mL. In addition, the ED50 in [14] is 17 mg/kg.

Regarding `CCN(C)C(=O)c1ccc(-c2ccc3c(n2)Oc2ccccc2[C@@H]3C(C)(C)C(=O)Nc2nncs2)cc1F`, the half-maximal effective concentration (EC50) in data set [1] worked out at 628 nM; in [5], 215 nM; in data set [6] it was 207 nM; in data set [13], 17.7 nM. The Imax stood at 88% in [2], 91% in data set [8] and 76% in data set [15]. The compound also showed a maximal response (Emax) in data set [3] of 24%. Moreover, the AUC in [4] turned out to be 904 ng·h/mL; in [10] it was 526 ng·h/mL. For the same compound, the Ki in data set [7] was 1.64 nM; in [11], over 75000 nM. Besides, in [9], the Vd came out at 0.5 L/kg. The compound further showed a maximum concentration (Cmax) in data set [12] of 351 ng/mL. In addition, in data set [14], the ED50 is 8 mg/kg.

The record behind these values is ChEMBL document CHEMBL1909630, “Azaxanthene based selective glucocorticoid receptor modulators: design, synthesis, and pharmacological evaluation of (S)-4-(5-(1-((1,3,4-thiadiazol-2-yl)amino)-2-methyl-1-oxopropan-2-yl)-5H-chromeno[2,3-b]pyridin-2-yl)-2-fluoro-N,N-dimethylbenzamide (BMS-776532) and its methylene homologue …” (J Med Chem, 2011).
